Tests used:
Format in all cases: functional
[1] = system: MOLT-4; test: Growth inhibition of human MOLT4 cells at 10 uM after 48 hrs by coulter counting; conditions: MOLT-4, 48 h, read-out: GI
Method in brief: (§1)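 Single-dose primary screen across the full NCI 60-cell-line panel. Stocks were made in DMSO and diluted in PBS to a final DMSO below 1%. Cultures at 6 × 10⁴ cells/ml were run in duplicate wells alongside PBS/DMSO vehicle controls at 37 °C in humidified 5% CO₂. Data were expressed as percent growth of treated cells.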

[2] = system: HT-29; test: Growth inhibition of human HT-29 cells at 10 uM after 48 hrs by coulter counting; conditions: HT-29, 48 h, read-out: GI; method in brief: as §1
[3] = system: RPMI-8226; test: Growth inhibition of human RPMI8226 cells at 10 uM after 48 hrs by coulter counting; conditions: RPMI-8226, 48 h, read-out: GI; method in brief: as §1
[4] = system: K562; test: Growth inhibition of human K562 cells at 10 uM after 48 hrs by coulter counting; conditions: K562, 48 h, read-out: GI; method in brief: as §1
[5] = system: DU-145; test: Growth inhibition of human DU145 cells at 10 uM after 48 hrs by coulter counting; conditions: DU-145, 48 h, read-out: GI; method in brief: as §1
[6] = system: SF-539; test: Growth inhibition of human SF539 cells at 10 uM after 48 hrs by coulter counting; conditions: SF-539, 48 h, read-out: GI; method in brief: as §1
[7] = system: UACC-257; test: Growth inhibition of human UACC257 cells at 10 uM after 48 hrs by coulter counting; conditions: UACC-257, 48 h, read-out: GI
Method in brief: (§2)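 Single-dose screen in the NCI 60 human tumor cell line panel (nine subpanels). Compounds dissolved in DMSO and diluted in phosphate buffered saline, keeping final DMSO below 1%. Added in duplicate wells to cells at 6 × 10⁴ cells/ml. Controls held PBS and DMSO at matching dilutions. Incubated at 37 °C, humidified, 5% CO₂. Reported as percent growth of treated cells.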

[8] = system: A498; test: Growth inhibition of human A498 cells at 10 uM after 48 hrs by coulter counting; conditions: A498, 48 h, read-out: GI; method in brief: as §1
[9] = system: SK-MEL-28; test: Growth inhibition of human SK-MEL-28 cells at 10 uM after 48 hrs by coulter counting; conditions: SK-MEL-28, 48 h, read-out: GI; method in brief: as §1
[10] = system: HOP-62; test: Growth inhibition of human HOP62 cells at 10 uM after 48 hrs by coulter counting; conditions: HOP-62, 48 h, read-out: GI; method in brief: as §1
[11] = system: SNB-75; test: Growth inhibition of human SNB75 cells at 10 uM after 48 hrs by coulter counting; conditions: SNB-75, 48 h, read-out: GI; method in brief: as §1
[12] = system: M14; test: Growth inhibition of human M14 cells at 10 uM after 48 hrs by coulter counting; conditions: M14, 48 h, read-out: GI; method in brief: as §1
[13] = system: HCT-116; test: Growth inhibition of human HCT116 cells at 10 uM after 48 hrs by coulter counting; conditions: HCT-116, 48 h, read-out: GI; method in brief: as §1
[14] = system: NCI-H460; test: Growth inhibition of human NCI-H460 cells at 10 uM after 48 hrs by coulter counting; conditions: NCI-H460, 48 h, read-out: GI; method in brief: as §1
[15] = system: MCF7; test: Growth inhibition of human MCF7 cells at 10 uM after 48 hrs by coulter counting; conditions: MCF7, 48 h, read-out: GI; method in brief: as §1
[16] = system: A549; test: Growth inhibition of human A549 cells at 10 uM after 48 hrs by coulter counting; conditions: A549, 48 h, read-out: GI; method in brief: as §1
[17] = system: SF-295; test: Growth inhibition of human SF295 cells at 10 uM after 48 hrs by coulter counting; conditions: SF-295, 48 h, read-out: GI; method in brief: as §1
[18] = system: NCI-H522; test: Growth inhibition of human NCI-H522 cells at 10 uM after 48 hrs by coulter counting; conditions: NCI-H522, 48 h, read-out: GI; method in brief: as §1
[19] = system: OVCAR-4; test: Growth inhibition of human OVCAR4 cells at 10 uM after 48 hrs by coulter counting; conditions: OVCAR-4, 48 h, read-out: GI; method in brief: as §1
[20] = system: CAKI-1; test: Growth inhibition of human Caki1 cells at 10 uM after 48 hrs by coulter counting; conditions: CAKI-1, 48 h, read-out: GI; method in brief: as §1
[21] = system: ACHN; test: Growth inhibition of human ACHN cells at 10 uM after 48 hrs by coulter counting; conditions: read-out: GI; method in brief: as §1
[22] = system: U-251; test: Growth inhibition of human U251 cells at 10 uM after 48 hrs by coulter counting; conditions: U-251, 48 h, read-out: GI; method in brief: as §2
[23] = system: UO-31; test: Growth inhibition of human UO31 cells at 10 uM after 48 hrs by coulter counting; conditions: UO-31, 48 h, read-out: GI; method in brief: as §2
[24] = system: LOX IMVI; test: Growth inhibition of human LOXIMVI cells at 10 uM after 48 hrs by coulter counting; conditions: read-out: GI; method in brief: as §1
[25] = system: HL-60(TB); test: Growth inhibition of human HL-60(TB) cells at 10 uM after 48 hrs by coulter counting; conditions: HL-60, 48 h, read-out: GI
Method in brief: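 Test compound was dissolved in DMSO and diluted in phosphate-buffered saline to a final DMSO level below 1%. Dilutions were plated in duplicate with cell culture at 6 × 10⁴ cells/ml. Vehicle controls held PBS and DMSO at matching dilutions. Incubation was at 37 °C, humidified, under 5% CO₂. Data were reported as percent growth of treated cells.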

[26] = system: SNB-19; test: Growth inhibition of human SNB19 cells at 10 uM after 48 hrs by coulter counting; conditions: SNB-19, 48 h, read-out: GI; method in brief: as §1
[27] = system: NCI/ADR-RES; test: Growth inhibition of human NCI/ADR-RES cells at 10 uM after 48 hrs by coulter counting; conditions: read-out: GI; method in brief: as §1
[28] = system: EKVX; test: Growth inhibition of human EKVX cells at 10 uM after 48 hrs by coulter counting; conditions: read-out: GI; method in brief: as §1
[29] = system: SK-MEL-5; test: Growth inhibition of human SK-MEL-5 cells at 10 uM after 48 hrs by coulter counting; conditions: SK-MEL-5, 48 h, read-out: GI; method in brief: as §1
[30] = system: T47D; test: Growth inhibition of human T47D cells at 10 uM after 48 hrs by coulter counting; conditions: read-out: GI; method in brief: as §2
[31] = system: IGROV-1; test: Growth inhibition of human IGROV1 cells at 10 uM after 48 hrs by coulter counting; conditions: IGROV-1, 48 h, read-out: GI; method in brief: as §1
[32] = system: KM12; test: Growth inhibition of human KM12 cells at 10 uM after 48 hrs by coulter counting; conditions: KM12, 48 h, read-out: GI; method in brief: as §1
[33] = system: CCRF-CEM; test: Growth inhibition of human CCRF-CEM cells at 10 uM after 48 hrs by coulter counting; conditions: read-out: GI; method in brief: as §1
[34] = system: NCI-H23; test: Growth inhibition of human NCI-H23 cells at 10 uM after 48 hrs by coulter counting; conditions: NCI-H23, 48 h, read-out: GI; method in brief: as §1
[35] = system: HCC 2998; test: Growth inhibition of human HCC2998 cells at 10 uM after 48 hrs by coulter counting; conditions: HCC 2998, 48 h, read-out: GI; method in brief: as §1
[36] = system: SK-MEL-2; test: Growth inhibition of human SK-MEL-2 cells at 10 uM after 48 hrs by coulter counting; conditions: SK-MEL-2, 48 h, read-out: GI; method in brief: as §1
[37] = system: BT-549; test: Growth inhibition of human BT549 cells at 10 uM after 48 hrs by coulter counting; conditions: BT-549, 48 h, read-out: GI; method in brief: as §1
[38] = system: MDA-MB-435; test: Growth inhibition of human MDA-MB-435 cells at 10 uM after 48 hrs by coulter counting; conditions: MDA-MB-435, 48 h, read-out: GI; method in brief: as §1
[39] = Growth inhibition of human NCI-322M cells at 10 uM after 48 hrs by coulter counting; conditions: read-out: GI; method in brief: as §1
[40] = system: UACC-62; test: Growth inhibition of human UACC62 cells at 10 uM after 48 hrs by coulter counting; conditions: UACC-62, 48 h, read-out: GI; method in brief: as §2
[41] = system: NCI-H226; test: Growth inhibition of human NCI-H226 cells at 10 uM after 48 hrs by coulter counting; conditions: NCI-H226, 48 h, read-out: GI; method in brief: as §1
[42] = system: SF-268; test: Growth inhibition of human SF268 cells at 10 uM after 48 hrs by coulter counting; conditions: SF-268, 48 h, read-out: GI; method in brief: as §1

COc1ccc(/C=C2\CCCC3=C2N=C2SC=C(C)N2C3c2ccc(OC)cc2)cc1 (configuration not stated)
inhibition of growth at 10 µM [1]: > 10% | inhibition of growth at 10 µM [2]: > 10% | inhibition of growth at 10 µM [3]: 13.5% | inhibition of growth at 10 µM [4]: > 10% | inhibition of growth at 10 µM [5]: > 10% | inhibition of growth at 10 µM [6]: > 10% | inhibition of growth at 10 µM [7]: > 10% | inhibition of growth at 10 µM [8]: 36% | inhibition of growth at 10 µM [9]: > 10% | inhibition of growth at 10 µM [10]: > 10% | inhibition of growth at 10 µM [11]: > 10% | inhibition of growth at 10 µM [12]: > 10% | inhibition of growth at 10 µM [13]: > 10% | inhibition of growth at 10 µM [14]: > 10% | inhibition of growth at 10 µM [15]: > 10% | inhibition of growth at 10 µM [16]: > 10% | inhibition of growth at 10 µM [17]: > 10% | inhibition of growth at 10 µM [18]: > 10% | inhibition of growth at 10 µM [19]: > 10% | inhibition of growth at 10 µM [20]: 12.5% | inhibition of growth at 10 µM [21]: > 10% | inhibition of growth at 10 µM [22]: > 10% | inhibition of growth at 10 µM [23]: 23.3% | inhibition of growth at 10 µM [24]: > 10% | inhibition of growth at 10 µM [25]: > 10% | inhibition of growth at 10 µM [26]: > 10% | inhibition of growth at 10 µM [27]: > 10% | inhibition of growth at 10 µM [28]: > 10% | inhibition of growth at 10 µM [29]: > 10% | inhibition of growth at 10 µM [30]: > 10% | inhibition of growth at 10 µM [31]: > 10% | inhibition of growth at 10 µM [32]: > 10% | inhibition of growth at 10 µM [33]: > 10% | inhibition of growth at 10 µM [34]: > 10% | inhibition of growth at 10 µM [35]: > 10% | inhibition of growth at 10 µM [36]: > 10% | inhibition of growth at 10 µM [37]: > 10% | inhibition of growth at 10 µM [38]: > 10% | inhibition of growth at 10 µM [39]: > 10% | inhibition of growth at 10 µM [40]: > 10% | inhibition of growth at 10 µM [41]: > 10% | inhibition of growth at 10 µM [42]: > 10%

Source: ChEMBL document CHEMBL1926614, “Substituted thiazoles V. synthesis and antitumor activity of novel thiazolo[2,3-b]quinazoline and pyrido[4,3-d]thiazolo[3,2-a]pyrimidine analogues” (2012)
